# Measurements reported in ChEMBL document CHEMBL1667797, “Synthesis and anticoagulant activity of a new series of 1,4-dihydropyridine derivatives” (2011).
# Key:
# Format in all cases: functional
# [1] = system: Plasma; experiment: Anticoagulant activity in human plasma assessed as prothrombin time index at 60 ug/ml relative to control
# Summary of the method: (§1)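 Citrated human donor plasma (2.5% sodium citrate, spun 5400 rpm at 4 °C for 20 min, kept at -70 °C). 90 µl plasma with 10 µl aqueous compound, incubated 10 min at 37 °C. Pre-incubated PT reagent (200 µl) added, clotting time recorded. Normal saline as control. PT index = sample PT/control PT. Mean of five trials.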
# [2] = system: Plasma; experiment: Anticoagulant activity in human plasma assessed as activated partial […] time index at 30 ug/ml relative to control
# Summary of the method: (§2)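 Citrated plasma from healthy human donors (blood into 2.5% sodium citrate, spun 5400 rpm, 4 °C, 20 min, stored -70 °C). Plasma 90 µl plus 10 µl compound in water, 1 min at 37 °C. APTT reagent added, 5 min at 37 °C, then CaCl2 added. Clotting time read on a coagulometer. Saline control, heparin reference. Index = sample APTT/control APTT. Mean of five trials.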
# [3] = system: Plasma; experiment: Anticoagulant activity in human plasma assessed as prothrombin time at 60 ug/ml; summary of the method: as §1
# [4] = system: Plasma; experiment: Anticoagulant activity in human plasma assessed as activated partial […] time at 30 ug/ml; summary of the method: as §2
# [5] = system: Plasma; experiment: Anticoagulant activity in human plasma assessed as prothrombin time at 30 ug/ml; summary of the method: as §1
# [6] = system: Plasma; experiment: Anticoagulant activity in human plasma assessed as prothrombin time index at 30 ug/ml relative to control; summary of the method: as §1
# [7] = system: Plasma; experiment: Anticoagulant activity in human plasma assessed as activated partial […] time at 60 ug/ml; summary of the method: as §2
# [8] = system: Plasma; experiment: Anticoagulant activity in human plasma assessed as activated partial […] time index at 60 ug/ml relative to control; summary of the method: as §2
Structure (SMILES),Ratio [1],Ratio [2],PT [3],APTT [4],PT [5],Ratio [6],APTT [7],Ratio [8]
CC1=C(C(=O)NNC(N)=S)C(c2ccco2)C(C(=O)NNC(N)=S)=C(C)N1,21.22,19.78,420.21 s,720.35 s,240.42 s,12.14,>1000 s,27.47
CC1=C(C(=O)NNC(N)=S)C(c2ccccc2)C(C(=O)NNC(N)=S)=C(C)N1,2.31,2.4,45.8 s,87.5 s,,0,182.4 s,5.01
CC1=C(C(=O)NNC(N)=S)C(c2ccc(Cl)cc2)C(C(=O)NNC(N)=S)=C(C)N1,1.24,2.49,33.8 s,90.7 s,,0,200.4 s,5.5
CC1=C(C(=O)NNC(N)=S)C(c2ccc(O)cc2)C(C(=O)NNC(N)=S)=C(C)N1,3.5,11,70.8 s,400.8 s,45.6 s,2.3,882.7 s,24.25
CC1=C(C(=O)NNC(N)=S)C(c2ccc([N+](=O)[O-])cc2)C(C(=O)NNC(N)=S)=C(C)N1,2.66,8.82,52.8 s,321.2 s,24.7 s,,721.8 s,19.82
COc1ccc(C2C(C(=O)NNC(N)=S)=C(C)NC(C)=C2C(=O)NNC(N)=S)cc1,4.71,1.85,93.4 s,64.7 s,45.7 s,2.03,120.2 s,3.3
CC1=C(C(=O)NNC(N)=S)C(c2ccc(N(C)C)cc2)C(C(=O)NNC(N)=S)=C(C)N1,2.43,6.09,48.2 s,221.8 s,21.6 s,1.09,480 s,13.18
